Experimental data as given in ChEMBL document CHEMBL1250420, “Identification of chalcones as in vivo liver monofunctional phase II enzymes inducers” (Bioorg Med Chem, 2010).
Calls of active or inactive are those of the source. The calls are words filed in the database; no cut-off is given here.

Columns and labels:
Rattus norvegicus [1] = experiment: Toxicity in Sprague-Dawley rat assessed as change in body weight at 250 mg/kg, po; format: organism-based; set-up: dose 250 mg/kg, route oral; settings: in vivo
Method in brief: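 Healthy female Sprague–Dawley rats (about 200 g, 5–7 per group) given a single oral dose by intragastric syringe, suspended in saline/Tween 80 (4:1); vehicle-treated controls included. Daily weighing and observation for 3 days, then sacrifice with clinical biochemistry, haematology and organ histology.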

Rattus norvegicus [2] = experiment: Induction glutathione-S-transferase activity in rat liver at 15 mg/kg, po qd
Rattus norvegicus [3] = experiment: Toxicity in Sprague-Dawley rat assessed as glutamic-pyruvate level at 10 mg/kg/day, po (RVb = 22.8 +/-13.2 U/L); settings: in vivo
Rattus norvegicus [4] = experiment: Toxicity in Sprague-Dawley rat assessed as glutamic-oxalate transaminase level at 10 mg/kg/day, po (RVb = 71.4 +/- 7.8 U/L); settings: in vivo
Rattus norvegicus [5] = experiment: Induction glutathione-CYP1A1 in rat liver at 15 mg/kg, po qd by EROD assay
TK-10 = experiment: Cytotoxicity against human TK10 cells; format: functional, cell-based
Rattus norvegicus [6] = experiment: Induction of quinone reductase activity in rat liver at 22.5 mg/kg, po qd; format: functional
Method in brief: (§1)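 Oral dosing for 15 days over 3 weeks, then liver QR read as loss of 600 nm absorbance of DCPIP (80 µM) with 0.2 mM NADH, 5 µM FAD, 25 mM Tris–HCl pH 7.4, 6% BSA, 0.01% Tween 20. Specific activity expressed as % change from basal-diet control, n = 5, means ± SE, Student's t-test.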

MCF7 = experiment: Cytotoxicity against human MCF7 cells; format: functional, cell-based
HT-29 = experiment: Cytotoxicity against human HT-29 cells; format: functional, cell-based
Rattus norvegicus [7] = experiment: Toxicity in Sprague-Dawley rat assessed as haemoglobin level at 10 mg/kg/day, po (RVb = 15.1 +/- 4.1 g/L); settings: in vivo
Rattus norvegicus [8] = experiment: Toxicity in Sprague-Dawley rat assessed as leucocyte level at 10 mg/kg/day, po; settings: in vivo
Rattus norvegicus [9] = experiment: Induction of quinone reductase activity in rat liver at 15 mg/kg, po qd; format: functional; method in brief: as §1
Rattus norvegicus [10] = experiment: Toxicity in Sprague-Dawley rat assessed as change in body weight at 10 mg/kg/day, po; settings: in vivo
Rattus norvegicus [11] = experiment: Induction glutathione-S-transferase activity in rat liver at 15 mg/kg, po qd; format: functional
Method in brief: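 Hepatic GST after oral dosing for 15 days over 3 weeks. Substrates 1 mM CDNB and 1 mM reduced glutathione in 100 mM phosphate buffer pH 6.5; CDNB–GSH conjugate followed at 340 nm. Specific activity given as % change from basal-diet control, n = 5, means ± SE, Student's t-test.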

Rattus norvegicus [12] = experiment: Induction glutathione-CYP1A1 in rat liver at 15 mg/kg, po qd by EROD assay; format: functional
Method in brief: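 Rat liver CYP1A1 read as EROD activity: fluorescence increase from resorufin released from 7-ethoxyresorufin, in 100 mM phosphate buffer pH 7.6 with 250 µM NADPH. Oral dosing for 15 days over 3 weeks; change in specific activity expressed as % of basal-diet control, n = 5, means ± SE, Student's t-test.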

[13] = Mutagenic activity in Salmonella typhimurium TA98 assessed as […] increase in number of revertants at 225 ug/plate after 48 hrs by Ames test; format: toxicity; settings: salmonella enterica subsp. enterica serovar typhimurium
Method in brief: (§2)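 TA98 pre-incubation Ames test without listed S9: 50 µL test solution, 500 µL 0.1 M phosphate pH 7.4 and 100 µL bacteria (2 × 10^9/mL), 60 min. Top agar with trace histidine/biotin, then 48 h at 37 °C and revertant count. Doses fall by thirds from the minimum toxic dose; DMSO and 4-NPD (20 µg/plate) controls; two independent experiments, means ± SD.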

[14] = Mutagenic activity in Salmonella typhimurium TA98 assessed as […] increase in number of revertants at 8 ug/plate after 48 hrs by Ames test; format: toxicity; settings: salmonella enterica subsp. enterica serovar typhimurium; method in brief: as §2
[15] = Mutagenic activity in Salmonella typhimurium TA98 assessed as […] increase in number of revertants at 25 ug/plate after 48 hrs by Ames test; format: toxicity; settings: salmonella enterica subsp. enterica serovar typhimurium; method in brief: as §2
[16] = molecular target: T1, Quinone oxidoreductase (Homo sapiens) (UniProt Q08257); experiment: Induction of quinone reductase activity in human MCF7 cells; format: cell-based
T1 sequence (whole entry): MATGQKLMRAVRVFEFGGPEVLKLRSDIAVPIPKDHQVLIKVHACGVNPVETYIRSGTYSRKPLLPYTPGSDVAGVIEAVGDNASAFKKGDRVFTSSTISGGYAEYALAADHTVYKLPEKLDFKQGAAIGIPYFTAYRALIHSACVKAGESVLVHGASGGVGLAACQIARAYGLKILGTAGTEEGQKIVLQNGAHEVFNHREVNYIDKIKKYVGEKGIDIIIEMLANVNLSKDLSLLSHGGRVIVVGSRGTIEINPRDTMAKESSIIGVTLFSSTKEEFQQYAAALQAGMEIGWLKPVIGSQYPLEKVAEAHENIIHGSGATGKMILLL
Method in brief: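 QR induction in MCF-7 tumour cells at 40 µM, a level chosen from a flavone dose–response; result given as ratio of QR specific activity, treated/control.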

[17] = Mutagenic activity in Salmonella typhimurium TA98 assessed as […] increase in number of revertants at 3 ug/plate after 48 hrs by Ames test; format: toxicity; settings: salmonella enterica subsp. enterica serovar typhimurium; method in brief: as §2
[18] = Mutagenic activity in Salmonella typhimurium TA98 assessed as […] increase in number of revertants at 75 ug/plate after 48 hrs by Ames test; format: toxicity; settings: salmonella enterica subsp. enterica serovar typhimurium; method in brief: as §2
Liver microsomes [19] = experiment: Metabolic stability in rat liver microsome; format: ADME
Method in brief: (§3)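 Female Wistar rat liver microsomes (100,000 × g pellet) at 1 mg/mL protein with 400 µM flavonoid (DMSO <1%). Incubated 0.5 h at 37 °C, with or without an NADPH-generating system (MgCl2, NADP+, glucose 6-phosphate, G6PDH) in 0.1 M phosphate pH 7.4, 1.5 mM EDTA. Heat-inactivated control included; triplicate; read by UV spectra and chromatography.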

Liver microsomes [20] = experiment: Metabolic stability in rat liver microsome in presence of NADPH; format: ADME; method in brief: as §3
[21] = dose 15.0 mg/kg, in the assay text read “at 15.0 mg/kg” for “at 22.5 mg/kg”

Row | Structure (SMILES) | Activity (TK-10) | Activity (Rattus norvegicus [6]; [21]) | Activity (MCF7) | Activity (HT-29) | Activity (Rattus norvegicus [7]) | Activity (Rattus norvegicus [8]) | Activity (Rattus norvegicus [9]) | Activity (Rattus norvegicus [10]) | Activity (Rattus norvegicus [11]) | Activity (Rattus norvegicus [12]) | further results
1 | COc1ccc(/C=C/C(=O)c2ccccc2O)cc1 | Active | 60% | Active | inactive | 12.3 g/L | 7300 µL⁻¹ | – | – | – | – | Activity (Rattus norvegicus [1]): Non-toxic; Activity (Rattus norvegicus [2]): -10%; Activity (Rattus norvegicus [3]): 13.2 U/L; Activity (Rattus norvegicus [4]): 52.2 U/L; Activity (Rattus norvegicus [5]): -40%
2 | O=c1cc(-c2ccc(Br)cc2)oc2ccccc12 | inactive | – | inactive | inactive | – | – | 30% | Non-toxic | – | – | –
3 | COc1ccc(/C=C/C(=O)c2ccccc2O)cc1OC | Active | -20% | Active | inactive | 9.3 g/L | 9600 µL⁻¹ | – | Non-toxic | – | – | Activity (Rattus norvegicus [3]): 15 U/L; Activity (Rattus norvegicus [4]): 62.1 U/L
4 | COc1ccc(C2CC(=O)c3ccccc3O2)cc1 (centres undefined) | Active | – | Active | inactive | 11.3 g/L | 8600 µL⁻¹ | – | Non-toxic | – | – | –
5 | O=C(/C=C/c1ccc(Cl)cc1)c1ccccc1 [4-CHLORO CHALCONE] | Active | – | inactive | Active | – | – | 10% | – | -20% | 40% | –
6 | COc1ccc(/C=C/C(=O)c2ccccc2)cc1 [4-METHOXY CHALCONE] | Active | – | inactive | Active | – | – | 10% | – | -10% | -30% | –
7 | CSc1ccc(/C=C/C(=O)c2ccccc2)cc1 | Active | – | inactive | inactive | – | – | 20% | – | 30% | 750% | –
8 | O=C(/C=C/c1ccc2c(c1)OCO2)c1ccccc1O | inactive | 30% | inactive | inactive | – | – | – | – | – | – | Activity (Rattus norvegicus [2]): -20%; Activity (Rattus norvegicus [5]): -50%
9 | O=C(/C=C/c1ccccn1)c1ccccc1O | Active | 13% | Active | Active | – | – | – | – | – | – | Activity [13]: 18; Activity [14]: 17; Activity (Rattus norvegicus [2]): 20%; Activity (Rattus norvegicus [5]): 10%; Activity [15]: 16; Activity [16]: Active; Activity [17]: 13; Activity [18]: 17
10 | O=C1CC(c2ccccc2Br)Oc2ccccc21 (centres undefined) | inactive | – | Active | inactive | – | – | 10% | – | 10% | 30% | –
11 | O=C(/C=C/c1ccc(Cl)cc1)c1ccccc1O | Active | 20% | inactive | Active | – | – | – | – | – | – | Activity (Rattus norvegicus [2]): -20%; Activity (Rattus norvegicus [5]): -10%
12 | Nc1ccc(/C=C/C(=O)c2ccccc2O)cc1 | inactive | 0% | inactive | inactive | – | – | – | – | – | – | –
13 | O=c1cc(-c2ccccc2Br)oc2ccccc12 | inactive | – | Active | inactive | 9.6 g/L | 4500 µL⁻¹ | – | Non-toxic | – | – | Activity (Rattus norvegicus [3]): 45.4 U/L; Activity (Rattus norvegicus [4]): 52.9 U/L
14 | O=C(/C=C/c1ccc(Br)cc1)c1ccccc1O | inactive | 128% | inactive | inactive | 8.4 g/L | 7700 µL⁻¹ | – | Non-toxic | – | – | Activity (Rattus norvegicus [2]): -30%; Activity (Rattus norvegicus [3]): 26 U/L; Stability (Liver microsomes [19]): Stable; Activity (Rattus norvegicus [4]): 61.7 U/L; Stability (Liver microsomes [20]): Stable; Activity (Rattus norvegicus [5]): -80%; Activity [16]: Active
15 | O=C(/C=C/c1ccccc1)c1ccccc1O [2'-HYDROXYCHALCONE] | Active | – | Active | Active | 11.3 g/L | 5200 µL⁻¹ | 10% | – | 30% | -60% | Activity (Rattus norvegicus [1]): Non-toxic; Activity [13]: 14; Activity [14]: 16; Activity [15]: 17; Activity [16]: Active; Activity (Rattus norvegicus [6]; dose 22.5 mg/kg): 10%; Activity [17]: 13; Activity [18]: 20
16 | CN(C)c1ccc(/C=C/C(=O)c2ccccc2O)cc1 | inactive | – | inactive | inactive | 11.5 g/L | 5500 µL⁻¹ | – | Non-toxic | – | – | –
17 | O=c1cc(-c2ccccc2)oc2ccccc12 [FLAVONE] | inactive | – | inactive | inactive | – | – | -30% | – | – | – | –
18 | O=C(/C=C/c1cccs1)c1ccccc1O | – | – | – | – | – | – | 10% | – | 10% | 20% | Activity [13]: 14; Activity [14]: 16; Activity [15]: 19; Activity [17]: 15; Activity [18]: 13
